According to ChEMBL document CHEMBL4196188, “GEX1A, a Polyketide from Streptomyces chromofuscus, Corrects the Cellular Defects Associated with Niemann-Pick Type C1 in Human Fibroblasts” (J Nat Prod, 2018):
The source made the active and inactive calls. No cut-off for these calls is given here.

What was measured:
[1] = biological target: Splicing factor 3B subunit 1 (Homo sapiens) (UniProt O75533); experiment: Binding affinity to SAP155 in human GM18453 cells harboring NPC1 mutant assessed as restoration of cholesterol trafficking at 50 nM after 48 hrs by filipin-staining based fluorescence microscopic analysis; assay type: cell-based
Sequence of Splicing factor 3B subunit 1 (Homo sapiens) (O75533 whole entry, canonical isoform): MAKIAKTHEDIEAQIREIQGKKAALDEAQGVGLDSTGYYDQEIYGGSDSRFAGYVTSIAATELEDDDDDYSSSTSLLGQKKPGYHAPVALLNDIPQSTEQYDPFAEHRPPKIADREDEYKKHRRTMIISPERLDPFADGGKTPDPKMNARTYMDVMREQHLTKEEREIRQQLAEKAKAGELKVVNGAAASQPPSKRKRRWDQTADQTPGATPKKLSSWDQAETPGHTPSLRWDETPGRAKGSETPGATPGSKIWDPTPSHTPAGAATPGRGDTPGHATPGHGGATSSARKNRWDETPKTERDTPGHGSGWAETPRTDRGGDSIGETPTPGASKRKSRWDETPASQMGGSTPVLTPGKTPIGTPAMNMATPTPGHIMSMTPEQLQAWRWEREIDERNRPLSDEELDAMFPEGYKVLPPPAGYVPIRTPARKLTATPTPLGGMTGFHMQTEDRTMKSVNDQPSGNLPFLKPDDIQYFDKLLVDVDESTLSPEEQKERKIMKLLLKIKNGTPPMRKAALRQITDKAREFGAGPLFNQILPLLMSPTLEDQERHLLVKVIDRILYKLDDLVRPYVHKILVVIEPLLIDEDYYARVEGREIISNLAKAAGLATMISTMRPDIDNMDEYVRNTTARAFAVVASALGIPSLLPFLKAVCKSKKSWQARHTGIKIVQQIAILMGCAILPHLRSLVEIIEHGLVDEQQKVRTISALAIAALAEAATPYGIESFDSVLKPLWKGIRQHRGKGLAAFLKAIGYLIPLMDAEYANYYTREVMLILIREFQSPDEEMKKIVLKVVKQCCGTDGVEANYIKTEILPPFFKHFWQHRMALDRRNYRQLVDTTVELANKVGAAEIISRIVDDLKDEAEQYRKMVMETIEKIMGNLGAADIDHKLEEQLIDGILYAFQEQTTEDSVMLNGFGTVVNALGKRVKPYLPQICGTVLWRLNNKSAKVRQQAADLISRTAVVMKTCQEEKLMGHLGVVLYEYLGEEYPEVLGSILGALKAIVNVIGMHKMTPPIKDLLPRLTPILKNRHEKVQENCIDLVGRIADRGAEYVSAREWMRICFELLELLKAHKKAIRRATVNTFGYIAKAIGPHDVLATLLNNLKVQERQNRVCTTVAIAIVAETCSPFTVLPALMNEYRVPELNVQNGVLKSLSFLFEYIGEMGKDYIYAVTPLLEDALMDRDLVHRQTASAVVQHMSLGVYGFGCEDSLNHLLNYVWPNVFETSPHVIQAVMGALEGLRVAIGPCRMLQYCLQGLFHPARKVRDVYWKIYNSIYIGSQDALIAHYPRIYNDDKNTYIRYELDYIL
Procedure, shortened: (§1)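 GM18453 NPC1-mutant fibroblasts were exposed for 48 h to 1 nM–5 μM compound, with DMSO vehicle and SAHA (5 μM) positive control. Cells were fixed, stained with filipin for unesterified cholesterol, and imaged by automated fluorescence microscopy. Filipin area sum per cell count was taken from four images per condition across four independent replicates.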

[2] = biological target: Splicing factor 3B subunit 1 (Homo sapiens) (UniProt O75533); experiment: Binding affinity to SAP155 in human GM18407 cells harboring NPC1 R404Q/M1142T mutant assessed as restoration of cholesterol trafficking at 0.001 to 5 uM after 48 hrs by filipin-staining based fluorescence microscopic analysis; assay type: cell-based
[3] = Protein binding in mouse plasma; assay type: ADME, cell-free
[4] = biological target: Splicing factor 3B subunit 1 (Homo sapiens) (UniProt O75533); experiment: Binding affinity to SAP155 in human GM18453 cells harboring NPC1 mutant assessed as increase in 100 kDa NPC1 protein expression at 50 nM pretreated for 48 hrs followed by endoglycosidase H addition and measured after overnight incubation by Western blot analysis relative to control; assay type: cell-based
Procedure, shortened: (§2)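 GM18453 fibroblasts were exposed 48 h to 50 nM compound, SAHA 5 μM or DMSO 0.1%. 25 μg lysate was denatured 10 min at 65°C, digested with Endo H (1000 U) about 18 h at 37°C, then run on SDS-PAGE. Blots were probed with rabbit anti-NPC1. Isoforms were quantified by densitometry against DMSO control across four independent experiments.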

[5] = Aqueous solubility of the compound in HBSS solution; assay type: physicochemical; conditions: buffer
[6] = Cytotoxicity against human GM18453 cells harboring NPC1 mutant assessed as effect on nuclei shape at 5 uM; assay type: cell-based; procedure, shortened: as §1
[7] = Aqueous solubility of the compound in pH 7.4 buffer; assay type: physicochemical
[8] = Mean residence time in ICR mouse at 2 mg/kg by LC-MS/MS analysis; assay type: ADME, organism-based; conditions: in vivo
[9] = Cytotoxicity against human GM18453 cells harboring NPC1 mutant assessed as effect on cell shape at 5 uM; assay type: cell-based; procedure, shortened: as §1
[10] = Protein binding in human plasma; assay type: ADME, cell-free
[11] = biological target: Splicing factor 3B subunit 1 (Homo sapiens) (UniProt O75533); experiment: Binding affinity to SAP155 in human GM18453 cells harboring NPC1 mutant assessed as increase in 250 kDa NPC1 protein expression at 50 nM pretreated for 48 hrs followed by endoglycosidase H addition and measured after overnight incubation by Western blot analysis; assay type: cell-based; procedure, shortened: as §2
[12] = Stability in mouse liver microsomes; assay type: ADME, microsome
[13] = biological target: Splicing factor 3B subunit 1 (Homo sapiens) (UniProt O75533); experiment: Binding affinity to SAP155 in human GM18453 cells harboring NPC1 mutant assessed as increase in 180 kDa NPC1 protein expression at 50 nM pretreated for 48 hrs followed by endoglycosidase H addition and measured after overnight incubation by Western blot analysis; assay type: cell-based; procedure, shortened: as §2
[14] = biological target: Splicing factor 3B subunit 1 (Homo sapiens) (UniProt O75533); experiment: Binding affinity to SAP155 in human GM18453 cells harboring NPC1 mutant assessed as increase in 180 kDa NPC1 protein expression at 50 nM pretreated for 48 hrs followed by PNGaseF addition and measured after overnight incubation by Western blot analysis; assay type: cell-based
Procedure, shortened: (§3)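 After 48 h exposure of GM18453 fibroblasts to 50 nM compound (controls SAHA 5 μM, DMSO 0.1%), 25 μg lysate with SDS, DTT and Tris-HCl pH 8 was digested with PNGase F (1000 U) about 18 h at 37°C. Samples were immunoblotted with rabbit anti-NPC1, and isoforms were quantified by densitometry over four independent experiments.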

[15] = biological target: Splicing factor 3B subunit 1 (Homo sapiens) (UniProt O75533); experiment: Binding affinity to SAP155 in human GM18453 cells harboring NPC1 mutant assessed as increase in 180 kDa NPC1 protein expression at 50 nM measured after 48 hrs by Western blot analysis; assay type: cell-based
Procedure, shortened: (§4)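 GM18453 fibroblasts were treated 48 h at 37°C, 5% CO2 with 50 nM compound, SAHA 5 μM or DMSO 0.1% v/v, then lysed in RIPA with protease inhibitors. 25–50 μg protein was run on 4–20% SDS-PAGE, blotted to PVDF and probed with rabbit polyclonal C-terminal anti-NPC1 (1:1000, overnight, 4°C). Detection used HRP anti-rabbit and ECL film.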

[16] = Stability in human liver microsomes; assay type: ADME, microsome
[17] = biological target: Splicing factor 3B subunit 1 (Homo sapiens) (UniProt O75533); experiment: Binding affinity to SAP155 in human GM18453 cells harboring NPC1 mutant assessed as increase in 120 kDa NPC1 protein expression at 50 nM measured after 48 hrs by Western blot analysis; assay type: cell-based; procedure, shortened: as §4
[18] = biological target: Splicing factor 3B subunit 1 (Homo sapiens) (UniProt O75533); experiment: Binding affinity to SAP155 in human GM18453 cells harboring NPC1 mutant assessed as increase in 100 kDa NPC1 protein expression at 50 nM measured after 48 hrs by Western blot analysis; assay type: cell-based; procedure, shortened: as §4
[19] = biological target: Splicing factor 3B subunit 1 (Homo sapiens) (UniProt O75533); experiment: Binding affinity to SAP155 in human GM18453 cells harboring NPC1 mutant assessed as increase in 120 kDa NPC1 protein expression at 50 nM pretreated for 48 hrs followed by PNGaseF addition and measured after overnight incubation by Western blot analysis; assay type: cell-based; procedure, shortened: as §3
[20] = Permeability in human Caco2 cells; assay type: ADME, cell-based; conditions: caco-2

COC(=O)C[C@H]1CC[C@H](C)[C@@H](/C(C)=C/C=C/[C@@H](C)C[C@@]2(C)O[C@@H]2[C@H](C)[C@@H](OC)[C@@H](C)O)O1
Activity [1]: Active | Activity [2]: inactive

COC(=O)C[C@H]1CC[C@H](C)[C@@H](/C(C)=C/C=C/[C@@H](C)C[C@@]2(C)O[C@@H]2[C@H](C)[C@@H](OC)[C@@H](C)OC(C)=O)O1
Activity [1]: Active | Activity [2]: inactive

COC(=O)C[C@H]1CC[C@H](C)[C@@H](/C(C)=C/C=C/[C@@H](C)C[C@@]2(C)O[C@@H]2[C@H](C)[C@@H](OC)C(C)=O)O1
Activity [1]: Active | Activity [2]: inactive

CO[C@H]([C@@H](C)[C@H]1O[C@]1(C)C[C@H](C)/C=C/C=C(\C)[C@H]1O[C@@H](CC(=O)O)CC[C@@H]1C)[C@@H](C)O
PB [3]: Active | Activity [1]: Active | Activity [2]: inactive | fold change (FC) [4]: 1.5 | solubility [5]: Soluble | Activity [6]: Toxic | solubility [7]: Soluble | MRT [8]: 4.53 h | Activity [9]: Toxic | PB [10]: Active | Activity [11]: inactive | Stability [12]: Stable | Activity [13]: inactive | Activity [14]: inactive | Activity [15]: Active | Stability [16]: Stable | Activity [17]: Active | Activity [18]: Active | Activity [19]: Active | permeability [20]: Permeable
